Calls of active or inactive are those of the source. No cut-off for these calls is given here.
How the values were obtained:
[1] = biological target: T1, [Pyruvate dehydrogenase (acetyl-transferring)] kinase isozyme 1, mitochondrial (Homo sapiens, UniProt Q15118); assay: Inhibition of recombinant PDHK1 (unknown origin) expressed in Escherichia coli at 10 uM incubated for 1 hr by ELISA
Outline: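 Recombinant His6-SUMO-PDHK1 was expressed in E. coli and purified on nickel resin. It was used at 0.25 µg/well on immobilized PDHA1 substrate (0.5 µg/well) with 10 µM ATP in 50 mM HEPES, 10 mM MgCl2 and 1 mM EGTA. Compounds were screened at 10 µM and percent inhibition was recorded. Detection used anti-p-PDHA1(S293) for 1 h and HRP secondary antibody for 1 h, then o-phenylenediamine, read at OD490.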

[2] = biological target: T2, Heat shock protein HSP90 (Homo sapiens, UniProt P07900+P08238); assay: Inhibition of geldanamycin-BODIPY binding to full-length HSP90 (unknown origin) by fluorescence polarization based competition assay; type: protein assay
Outline: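 Fluorescence polarization competition using full-length HSP90 and geldanamycin-BODIPY as probe.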

[3] = biological target: T1, [Pyruvate dehydrogenase (acetyl-transferring)] kinase isozyme 1, mitochondrial; assay: Inhibition of recombinant PDHK1 (unknown origin) expressed in Escherichia coli incubated for 1 hr by ELISA
[4] = biological target: [Pyruvate dehydrogenase (acetyl-transferring)] kinase isozyme 3, mitochondrial (Homo sapiens, UniProt Q15120); assay: Inhibition of PDHK3 (unknown origin)
Outline: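 PDHK3 was expressed in E. coli as a His6-SUMO fusion and purified on nickel resin. The substrate was His6-SUMO-PDHA1, immobilized at 0.5 µg/well, with enzyme at 0.25 µg/well and 10 µM ATP in 50 mM HEPES, 10 mM MgCl2 and 1 mM EGTA. Phosphorylation was detected with anti-p-PDHA1(S293) for 1 h, then HRP secondary antibody for 1 h. Colour was developed with o-phenylenediamine and read at OD490. IC50 came from a four-parameter fit.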

[5] = biological target: T1, [Pyruvate dehydrogenase (acetyl-transferring)] kinase isozyme 1, mitochondrial; assay: Inhibition of PDHK1 (unknown origin)
[6] = biological target: T2, Heat shock protein HSP90; assay: Inhibition of HSP90 in human NCI-H1299 cells assessed as reduction in HER2 protein levels at 10 uM incubated for 12 hrs by immunoblotting method; type: cell-based
Outline: (§1)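 NCI-H1299 cells were treated for 12 h and lysed in RIPA buffer with protease inhibitors. Equal protein was loaded per lane, run on a gel and transferred to nitrocellulose. Membranes were blocked in TBST with 3% BSA for 1 h at room temperature, then probed with primary antibody for 2 h and secondary antibody for 1 h, both at room temperature. Bands were detected by ECL.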

[7] = biological target: T2, Heat shock protein HSP90; assay: Inhibition of HSP90 in human NCI-H1299 cells assessed as increase in HSP70 protein levels at 10 uM incubated for 12 hrs by immunoblotting method; type: cell-based; outline: as §1
[8] = biological target: T2, Heat shock protein HSP90; assay: Inhibition of HSP90 in human NCI-H1299 cells assessed as reduction in c-MET protein levels at 10 uM incubated for 12 hrs by immunoblotting method; type: cell-based; outline: as §1
[9] = Efflux ratio in human Caco2 cells; details: Caco-2
[10] = Apparent permeability from apical to basolateral side in human Caco2 cells; details: Caco-2
[11] = biological target: T2, Heat shock protein HSP90; assay: Inhibition of HSP90 in human NCI-H1299 cells assessed as reduction in AKT protein levels at 10 uM incubated for 12 hrs by immunoblotting method; type: cell-based; outline: as §1
[12] = Apparent permeability from basolateral to apical side in human Caco2 cells; details: Caco-2
[13] = tested on: NCI-H1299; assay: Increase in oxygen consumption rate/extracellular acidification rate ratio in human NCI-H1299 cells at incubated for 12 hrs; type: functional, cell-based
[14] = tested on: NCI-H1299; assay: Reduction in oxygen consumption rate in human NCI-H1299 cells incubated for 12 hrs; type: functional, cell-based
Outline: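 Cells pre-treated with varying concentrations of compound for 12 h, then oxygen consumption rate and extracellular acidification rate measured on an XF96 extracellular flux analyzer; ECAR/OCR ratio calculated from these readings.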

[15] = tested on: NCI-H1299; assay: Increase in oxygen consumption rate in human NCI-H1299 cells at 10 mM incubated for 12 hrs; type: functional, cell-based
Outline: (§2)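 NCI-H1299 cells were pre-treated with compound for 12 h, then oxygen consumption rate and extracellular acidification rate were read on an XF96 extracellular flux analyzer.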

[16] = tested on: NCI-H1299; assay: Reduction in extracellular acidification rate in human NCI-H1299 cells at 10 mM incubated for 12 hrs; type: functional, cell-based; outline: as §2
[17] = biological target: T1, [Pyruvate dehydrogenase (acetyl-transferring)] kinase isozyme 1, mitochondrial; details: NCI-H1299, 10 mM

T1 sequence (Q15118 whole entry): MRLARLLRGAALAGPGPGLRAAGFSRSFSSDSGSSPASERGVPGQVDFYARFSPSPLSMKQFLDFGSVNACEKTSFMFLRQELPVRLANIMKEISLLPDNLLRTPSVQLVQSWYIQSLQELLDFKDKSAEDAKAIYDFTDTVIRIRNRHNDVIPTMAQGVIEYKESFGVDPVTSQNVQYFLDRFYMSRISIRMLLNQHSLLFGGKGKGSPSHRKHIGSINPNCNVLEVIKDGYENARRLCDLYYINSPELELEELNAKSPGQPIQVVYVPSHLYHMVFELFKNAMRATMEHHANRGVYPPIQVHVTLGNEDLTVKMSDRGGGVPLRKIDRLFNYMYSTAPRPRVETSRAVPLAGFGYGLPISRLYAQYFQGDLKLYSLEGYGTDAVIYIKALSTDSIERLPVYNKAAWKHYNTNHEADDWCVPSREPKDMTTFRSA
Sequence of [Pyruvate dehydrogenase (acetyl-transferring)] kinase isozyme 3, mitochondrial (Q15120 whole entry, the tested form may be a part): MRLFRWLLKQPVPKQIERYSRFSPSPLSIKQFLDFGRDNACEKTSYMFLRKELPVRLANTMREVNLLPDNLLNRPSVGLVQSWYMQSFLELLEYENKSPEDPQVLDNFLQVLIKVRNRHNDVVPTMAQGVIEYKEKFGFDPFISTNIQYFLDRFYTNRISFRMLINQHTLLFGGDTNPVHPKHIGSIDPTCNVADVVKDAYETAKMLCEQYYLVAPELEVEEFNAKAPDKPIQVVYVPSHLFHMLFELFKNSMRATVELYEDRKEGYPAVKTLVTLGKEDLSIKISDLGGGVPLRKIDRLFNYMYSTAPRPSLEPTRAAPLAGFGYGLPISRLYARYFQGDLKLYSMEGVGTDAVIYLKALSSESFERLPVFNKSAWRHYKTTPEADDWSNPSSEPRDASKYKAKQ

CCNC(=O)N1CCC(NC(=O)c2noc(-c3cc(Cl)c(O)cc3O)c2-c2ccc(OC)cc2)CC1
inhibition [1]: > 50%
IC50 [2]: 20 nM
IC50 [3]: 150 nM

O=C(/C=C/c1noc(-c2cc(Cl)c(O)cc2O)c1-c1ccc(O)cc1)N1CCN(c2ncccn2)CC1
inhibition [1]: > 50%
IC50 [2]: 338 nM
IC50 [3]: 521 nM

COc1ccc(-c2c(/C=C/C(=O)N3CCN(c4ccccc4)CC3)noc2-c2cc(Cl)c(O)cc2O)cc1
inhibition [1]: > 50%
IC50 [2]: 677 nM
IC50 [3]: 1920 nM

COc1ccc(-c2c(C(=O)Nc3ccncc3)noc2-c2cc(Cl)c(O)cc2O)cc1
inhibition [1]: > 50%
IC50 [2]: 154 nM
IC50 [3]: 580 nM

COc1ccc(-c2c(/C=C/C(=O)N3CCN(c4ccc(OC)cc4)CC3)noc2-c2cc(Cl)c(O)cc2O)cc1
inhibition [1]: > 50%
IC50 [2]: 700 nM
IC50 [3]: 557 nM

C[C@@H]1C[C@H]2O[C@@H]2/C=C\C=C\C(=O)Cc2c(Cl)c(O)cc(O)c2C(=O)O1 [RADICICOL]
IC50 [4]: 230000 nM
IC50 [5]: 400000 nM

COc1ccc(-c2c(C(=O)NC3CCN(Cc4ccc(Cl)cc4Cl)CC3)noc2-c2cc(Cl)c(O)cc2O)cc1
inhibition [1]: > 50%
IC50 [2]: 127 nM
IC50 [3]: 160 nM

COc1ccc(-c2c(C(=O)N3CCC(Cc4ccccc4)CC3)noc2-c2cc(Cl)c(O)cc2O)cc1
inhibition [1]: < 50%
IC50 [2]: > 10000 nM
IC50 [3]: > 10000 nM

COc1ccc(-c2c(C(=O)NCc3ccc(Cl)cc3Cl)noc2-c2cc(Cl)c(O)cc2O)cc1
inhibition [1]: > 50%
IC50 [2]: 1600 nM
IC50 [3]: 610 nM

COc1ccc(-c2c(C(=O)Nc3ccc(N(C)C)cc3)noc2-c2cc(Cl)c(O)cc2O)cc1
inhibition [1]: > 50%
IC50 [2]: 91 nM
IC50 [3]: 380 nM

COc1cccc(N2CCN(C(=O)/C=C/c3noc(-c4cc(Cl)c(O)cc4O)c3-c3ccc(O)cc3)CC2)c1
inhibition [1]: > 50%
inhibition [6]: Active
inhibition [7]: Active
IC50 [2]: 666 nM
inhibition [8]: Active
efflux ratio [9]: 2.29
Papp A→B [10]: 6.54 ×10⁻⁶ cm/s
IC50 [3]: 776 nM
inhibition [11]: Active
Papp B→A [12]: 15 ×10⁻⁶ cm/s

O=C(/C=C/c1noc(-c2cc(Cl)c(O)cc2O)c1-c1ccc(O)cc1)N1CCN(c2ccccn2)CC1
inhibition [1]: > 50%
IC50 [2]: 357 nM
IC50 [3]: 878 nM

COc1ccc(-c2c(C(=O)NC3CCN(S(C)(=O)=O)CC3)noc2-c2cc(Cl)c(O)cc2O)cc1
inhibition [1]: > 50%
IC50 [2]: 45 nM
IC50 [3]: 130 nM

COc1ccc(-c2c(C(=O)NC3CCN(C(C)=O)CC3)noc2-c2cc(Cl)c(O)cc2O)cc1
inhibition [1]: > 50%
IC50 [2]: 25 nM
IC50 [3]: 210 nM

O=C(/C=C/c1noc(-c2cc(Cl)c(O)cc2O)c1-c1ccc(O)cc1)N1CCN(c2cccc(C(F)(F)F)c2)CC1
inhibition [1]: > 50%
IC50 [2]: 1859 nM
IC50 [3]: 2950 nM

COc1ccc(-c2c(/C=C/C(=O)N3CCN(c4ccccc4OC)CC3)noc2-c2cc(Cl)c(O)cc2O)cc1
inhibition [1]: > 50%
IC50 [2]: 596 nM
IC50 [3]: 845 nM

COc1ccc(-c2c(C(=O)NC3CCN(Cc4ccncc4)CC3)noc2-c2cc(Cl)c(O)cc2O)cc1
inhibition [1]: > 50%
IC50 [2]: 15 nM
IC50 [3]: 59 nM

COc1ccc(-c2c(C(=O)NC3CCN(Cc4ccccc4)CC3)noc2-c2cc(Cl)c(O)cc2O)cc1
inhibition [1]: > 50%
inhibition [6]: Active
inhibition [7]: Active
IC50 [2]: 36 nM
inhibition [8]: Active
IC50 [3]: 25 nM
inhibition [11]: Active

CC(C)c1cc(-c2n[nH]c(=O)n2-c2ccc3c(ccn3C)c2)c(O)cc1O
Activity [13]: inactive

COc1ccc(-c2c(/C=C/C(=O)N3CCN(c4ncccn4)CC3)noc2-c2cc(Cl)c(O)cc2O)cc1
inhibition [1]: > 50%
inhibition [6]: Active
inhibition [7]: Active
IC50 [2]: 208 nM
inhibition [8]: Active
efflux ratio [9]: 0.74
Papp A→B [10]: 6.9 ×10⁻⁶ cm/s
IC50 [3]: 1070 nM
inhibition [11]: Active
Papp B→A [12]: 5.09 ×10⁻⁶ cm/s

CC(C)NCCCn1c(Sc2cc3c(cc2I)OCO3)nc2c(N)ncnc21
inhibition [14]: Active

CC1(C)CC(=O)c2c(C(F)(F)F)nn(-c3ccc(C(N)=O)c(N[C@H]4CC[C@H](O)CC4)c3)c2C1
Activity [13]: inactive

COc1ccc(-c2c(C(=O)NC3CCN(CC4CC4)CC3)noc2-c2cc(Cl)c(O)cc2O)cc1
inhibition [1]: > 50%
inhibition [6]: Active
inhibition [7]: Active
IC50 [2]: 39 nM
inhibition [8]: Active
IC50 [3]: 28 nM
inhibition [11]: Active

COc1ccc(CN2CCC(NC(=O)c3noc(-c4cc(Cl)c(O)cc4O)c3-c3ccc(OC)cc3)CC2)cc1
inhibition [1]: > 50%
inhibition [6]: Active
inhibition [7]: Active
IC50 [2]: 16 nM
inhibition [8]: Active
efflux ratio [9]: 9.04
Papp A→B [10]: 0.962 ×10⁻⁶ cm/s
IC50 [3]: 17 nM
inhibition [11]: Active
Papp B→A [12]: 8.7 ×10⁻⁶ cm/s

COc1ccc(-c2c(/C=C/C(=O)N3CCN(c4cccc(OC)c4)CC3)noc2-c2cc(Cl)c(O)cc2O)cc1
inhibition [1]: > 50%
IC50 [2]: 718 nM
IC50 [3]: 491 nM

COc1ccc(-c2c(/C=C/C(=O)N3CCN(c4ccccn4)CC3)noc2-c2cc(Cl)c(O)cc2O)cc1
inhibition [1]: > 50%
IC50 [2]: 215 nM
IC50 [3]: 1050 nM

COc1ccc(N2CCN(C(=O)/C=C/c3noc(-c4cc(Cl)c(O)cc4O)c3-c3ccc(O)cc3)CC2)cc1
inhibition [1]: > 50%
IC50 [2]: 576 nM
IC50 [3]: 952 nM

COc1ccc(-c2c(C(=O)NC3CCN(CC(C)C)CC3)noc2-c2cc(Cl)c(O)cc2O)cc1
inhibition [1]: > 50%
IC50 [2]: 23 nM
IC50 [3]: 68 nM

COc1ccc(-c2c(/C=C/C(=O)N3CCN(c4cccc(C(F)(F)F)c4)CC3)noc2-c2cc(Cl)c(O)cc2O)cc1
inhibition [1]: > 50%
IC50 [2]: 2255 nM
IC50 [3]: 2370 nM

O=C(/C=C/c1noc(-c2cc(Cl)c(O)cc2O)c1-c1ccc(O)cc1)N1CCN(c2ccc(Cl)c(Cl)c2)CC1
inhibition [1]: > 50%
IC50 [2]: 3939 nM
IC50 [3]: 1420 nM

COc1c(C)cnc(Cn2cnc3c(Cl)nc(N)nc32)c1C
inhibition [14]: Active

CO[C@H]1/C=C\C=C(/C)C(=O)NC2=CC(=O)C(NCCN(C)C)=C(C[C@@H](C)C[C@H](OC)[C@H](O)[C@@H](C)/C=C(\C)[C@@H]1OC(N)=O)C2=O
inhibition [14]: Active

O=C(O)C(Cl)Cl
inhibition [15]: Active
inhibition [16]: Active
inhibition [17]: Active

COc1ccc(-c2c(/C=C/C(=O)N3CCN(c4ccc(Cl)c(Cl)c4)CC3)noc2-c2cc(Cl)c(O)cc2O)cc1
inhibition [1]: > 50%
IC50 [2]: 4232 nM
IC50 [3]: 4310 nM
